{"data": "Measurements gathered from unrelated publications", "organism": "Staphylococcus aureus", "observed": "microbial growth", "note": "Protocols differ between the studies behind these lines."}
{"SMILES": "Cc1ccc2nc(-c3cccnc3)[nH]c2c1", "test": "broth dilution", "system": "ATCC43300 MRSA", "setting": "drug-resistant strain", "MIC": "128 µg/mL"}
{"SMILES": "CC(c1ccc(Cl)c(Cl)c1)n1cnc2cc3c(cc21)CCC3 (stereo not shown)", "MIC": "3.1 to 6.3 µg/mL"}
{"SMILES": "COC(=O)c1cc(-c2cccc(NC(=O)NCc3ccccc3)c2)on1", "test": "broth dilution", "system": "ATCC29213", "MIC": "> 64 µg/mL"}
{"SMILES": "CN[C@H](CC(C)C)C(=O)N[C@H]1C(=O)N[C@@H](CC(N)=O)C(=O)N[C@H]2C(=O)N[C@H]3C(=O)N[C@H](C(=O)N[C@H](C(=O)O)c4cc(O)cc(O)c4-c4cc3ccc4O)[C@H](O)c3ccc(c(Cl)c3)Oc3cc2cc(c3O[C@@H]2O[C@H](CO)[C@@H](O)[C@H](O)[C@H]2O[C@H]2C[C@](C)(N)[C@H](O)[C@H](C)O2)Oc2ccc(cc2Cl)[C@H]1O", "system": "147", "setting": "clinical isolate", "MIC": "0.59 µM"}
{"SMILES": "O=[N+]([O-])c1ccc(/C=N/Nc2nc(Nc3ccccc3)nc(N3CCOCC3)n2)o1", "MIC": "29 µM"}
{"SMILES": "COC(=O)c1cc(-c2cccc(NC(=O)Nc3cccc(Cl)c3Cl)c2)on1", "test": "broth dilution", "system": "ATCC29213", "MIC": "8 to 16 µg/mL"}
{"SMILES": "CN(C)[C@@H]1C(O)=C(C(N)=O)C(=O)[C@@]2(O)C(O)=C3C(=O)c4c(O)cccc4[C@@](C)(O)[C@H]3C[C@@H]12", "system": "USA300", "MIC": "256 µg/mL"}
{"SMILES": "CC(=O)Nc1c2sscc-2[nH]c1=O", "system": "BAA1556 MRSA", "setting": "drug-resistant strain", "MIC": "5 µM"}
{"SMILES": "Clc1ccccc1-c1nc2ccccc2[nH]1", "test": "broth dilution", "system": "ATCC43300 MRSA", "setting": "drug-resistant strain", "MIC": "128 µg/mL"}
{"SMILES": "CCCCCCCCCCCCCCCC(=O)CP(=O)(O)O", "system": "ATCC33591 MRSA", "setting": "drug-resistant strain", "MIC": "100 µg/mL"}
{"SMILES": "Oc1cccc(-c2nc3ccccc3[nH]2)c1", "test": "broth dilution", "system": "ATCC43300 MRSA", "setting": "drug-resistant strain", "MIC": "128 µg/mL"}
{"SMILES": "CO[C@H]1[C@H](O[C@H]([C@H]2O[C@@H](n3ccc(=O)[nH]c3=O)[C@H](O)[C@@H]2O)[C@H](NCCCNC(=O)[C@@H](NC(=O)[C@@H](NC(=O)N[C@H](C(=O)O)C(C)C)[C@@H]2CCN=C(N)N2)[C@@H](OC(=O)CCCCCCC(C)C)C(C)C)C(=O)O)O[C@H](CN)[C@H]1O", "system": "NEWMAN", "MIC": "> 32 µg/mL"}
{"SMILES": "COC(=O)c1cc(-c2cccc(NC(=S)Nc3cccc(Br)c3)c2)on1", "test": "broth dilution", "system": "ATCC29213", "MIC": "> 64 µg/mL"}
{"SMILES": "CC(=O)O[C@H]1C[C@@]2(C)[C@@H](C[C@@H](O)[C@H]3[C@@]4(C)CC[C@@H](O)[C@@H](C)[C@@H]4CC[C@@]32C)/C1=C(\\CCC=C(C)C)C(=O)O", "system": "ATCCBAA1721", "MIC": "8 µg/mL"}
{"SMILES": "COC(=O)c1cc(-c2cccc(NC(=O)Nc3ccccc3)c2)on1", "test": "broth dilution", "system": "ATCC29213", "MIC": "> 64 µg/mL"}
{"SMILES": "CNC(C)[C@@H]1CC[C@@H](N)[C@@H](O[C@H]2[C@H](O)[C@@H](O[C@H]3OC[C@](C)(O)[C@H](NC)[C@H]3O)[C@H](N)C[C@@H]2N)O1 (stereo partly shown)", "system": "NCTC8325", "MIC": "0.5 to 1 µM"}
{"SMILES": "CCCCCCCCCCCC(=O)NP(=O)(O)O", "system": "ATCC33591 MRSA", "setting": "drug-resistant strain", "MIC": "200 µg/mL"}
{"SMILES": "Cc1ccc2[nH]c3c(c2c1)CCCC3NCCc1ccc(O)cc1 (stereo not shown)", "test": "broth dilution", "system": "VISA", "MIC": "16 µg/mL"}
{"SMILES": "Clc1ccc(-c2nc3ccccc3[nH]2)cc1", "test": "broth dilution", "system": "ATCC43300 MRSA", "setting": "drug-resistant strain", "MIC": "128 µg/mL"}
{"SMILES": "C=C(NC(=O)C(=C)NC(=O)c1csc(C2=N[C@@H]3c4csc(n4)[C@H]4NC(=O)c5csc(n5)[C@H]([C@](C)(O)[C@@H](C)O)NC(=O)[C@H]5CSC(=N5)/C(=C/C)NC(=O)[C@H]([C@@H](C)O)NC(=O)c5csc(n5)[C@]3(CC2)NC(=O)[C@H](C)NC(=O)C(=C)NC(=O)[C@H](C)NC(=O)[C@H]([C@@H](C)CC)N[C@@H]2C=Cc3c([C@H](C)O)cc(nc3[C@H]2O)C(=O)O[C@@H]4C)n1)C(N)=O", "system": "MSSA", "MIC": "0.06 µg/mL"}
{"SMILES": "CNC(=O)c1cc(Sc2ccc(NC(=S)Nc3ccc(Cl)c(C(F)(F)F)c3)cc2)ccn1", "system": "NCTC8325", "MIC": "3 µM"}
{"SMILES": "O=C(CCCCC1CCCCC1)NP(=O)(O)O", "system": "ATCC33591 MRSA", "setting": "drug-resistant strain", "MIC": "> 200 µg/mL"}
{"SMILES": "CC1C(=NOCc2cc(-c3ccc(Cl)cc3)no2)CC(c2ccccc2)OC1c1ccccc1 (stereo not shown)", "test": "broth dilution", "system": "MTCC96", "setting": "24 h", "MIC": "25 µg/mL"}
{"SMILES": "CCCCCCCC(=O)CP(=O)(O)O", "system": "ATCC33591 MRSA", "setting": "drug-resistant strain", "MIC": "200 µg/mL"}
{"SMILES": "Cc1ccc2nc(-c3c(F)cccc3Cl)[nH]c2c1", "test": "broth dilution", "system": "ATCC43300 MRSA", "setting": "drug-resistant strain", "MIC": "64 µg/mL"}
{"SMILES": "COC(=O)c1cc(-c2cccc(NC(=O)Nc3c(C)cccc3C)c2)on1", "test": "broth dilution", "system": "ATCC29213", "MIC": "> 64 µg/mL"}
{"SMILES": "CC1(C)CC[C@]2(C(=O)O)CC[C@]3(C)C(=CC[C@@H]4[C@@]5(C)CC[C@H](O)C(C)(C)[C@@H]5CC[C@]43C)[C@@H]2C1", "system": "ATCC25923", "MIC": "32 µg/mL"}
{"SMILES": "CN[C@H](CC(C)C)C(=O)N[C@H]1C(=O)N[C@@H](CC(N)=O)C(=O)N[C@H]2C(=O)N[C@H]3C(=O)N[C@H](C(=O)N[C@H](C(=O)O)c4cc(O)cc(O)c4-c4cc3ccc4O)[C@H](O)c3ccc(c(Cl)c3)Oc3cc2cc(c3O[C@@H]2O[C@H](CO)[C@@H](O)[C@H](O)[C@H]2O[C@H]2C[C@](C)(N)[C@H](O)[C@H](C)O2)Oc2ccc(cc2Cl)[C@H]1O", "system": "ATCC700699", "setting": "drug-resistant strain", "MIC": "0.39 µg/mL"}
{"SMILES": "CCOC(=O)c1cc(-c2cccc(NC(=O)Nc3ccc(Cl)c(Cl)c3)c2)on1", "test": "broth dilution", "system": "ATCC29213", "MIC": "> 64 µg/mL"}
{"SMILES": "CN[C@H](CC(C)C)C(=O)N[C@H]1C(=O)N[C@@H](CC(N)=O)C(=O)N[C@H]2C(=O)N[C@H]3C(=O)N[C@H](C(=O)N[C@H](C(=O)O)c4cc(O)cc(O)c4-c4cc3ccc4O)[C@H](O)c3ccc(c(Cl)c3)Oc3cc2cc(c3O[C@@H]2O[C@H](CO)[C@@H](O)[C@H](O)[C@H]2O[C@H]2C[C@](C)(N)[C@H](O)[C@H](C)O2)Oc2ccc(cc2Cl)[C@H]1O", "system": "USA300", "MIC": "1 µg/mL"}
{"SMILES": "COC(=O)c1cc(-c2ccc(OC)c(NC(=O)Nc3ccc(Cl)c(Cl)c3)c2)on1", "test": "broth dilution", "system": "ATCC29213", "MIC": "> 64 µg/mL"}
{"SMILES": "NC[C@H]1O[C@H](O[C@H]2[C@H](O)[C@@H](O[C@H]3O[C@H](CO)[C@@H](O)[C@H](N)[C@H]3O)[C@H](N)C[C@@H]2N)[C@H](O)[C@@H](O)[C@@H]1O", "system": "USA300", "MIC": "256 µg/mL"}
{"SMILES": "c1ccc(CCOC2CCCc3c2[nH]c2ccccc32)cc1 (stereo not shown)", "test": "broth dilution", "system": "ATCC29213", "MIC": "> 16 µg/mL"}
{"SMILES": "Oc1cc(Cl)ccc1Oc1ccc(Cl)cc1Cl", "MIC": "1.8 µg/mL"}
{"SMILES": "COc1cccc(OC)c1C(=O)N[C@@H]1C(=O)N2[C@@H]1SC(C)(C)[C@@H]2C(=O)O", "system": "ATCCBAA41", "setting": "drug-resistant strain, clinical isolate", "MIC": "> 64 µg/mL"}
{"SMILES": "CCCCCCCCCC(=O)N[C@@H](Cc1c[nH]c2ccccc12)C(=O)N[C@H](CC(N)=O)C(=O)N[C@@H](CC(=O)O)C(=O)N[C@@H]1C(=O)NCC(=O)N[C@@H](CCCN)C(=O)N[C@@H](CC(=O)O)C(=O)N[C@H](C)C(=O)N[C@@H](CC(=O)O)C(=O)NCC(=O)N[C@H](CO)C(=O)N[C@@H]([C@H](C)CC(=O)O)C(=O)N[C@@H](CC(=O)c2ccccc2N)C(=O)O[C@@H]1C", "test": "broth dilution", "system": "USA300", "setting": "drug-resistant strain", "MIC": "0.5 µg/mL"}
{"SMILES": "CO[C@H]1/C=C/O[C@@]2(C)Oc3c(C)c(O)c4c(O)c(c(/C=N/N5CCN(C)CC5)c(O)c4c3C2=O)NC(=O)/C(C)=C\\C=C\\[C@H](C)[C@H](O)[C@@H](C)[C@@H](O)[C@@H](C)[C@H](OC(C)=O)[C@@H]1C", "system": "NEWMAN", "MIC": "0.12 µg/mL"}
{"SMILES": "CC(C)(C)c1cc(NC(=O)Nc2ccc(Oc3ccncc3)cc2)no1", "system": "NCTC8325", "MIC": "100 µM"}
{"SMILES": "Fc1ccc(-c2nc3ccccc3[nH]2)cc1", "test": "broth dilution", "system": "ATCC43300 MRSA", "setting": "drug-resistant strain", "MIC": "512 µg/mL"}
{"SMILES": "O=C(Nc1ccc(O)cc1)Nc1ccc(Cl)c(C(F)(F)F)c1", "system": "NCTC8325", "MIC": "100 µM"}
{"SMILES": "COc1cccc(-c2nc3ccccc3[nH]2)c1", "test": "broth dilution", "system": "ATCC43300 MRSA", "setting": "drug-resistant strain", "MIC": "512 µg/mL"}
{"SMILES": "[H]/N=C(/N)N[C@H]1[C@H](O)[C@@H](O)[C@H](O[C@@H]2O[C@@H](C)[C@](O)(C=O)[C@H]2O[C@@H]2O[C@@H](CO)[C@H](O)[C@@H](O)[C@@H]2NC)[C@@H](N/C(N)=N\\[H])[C@@H]1O", "system": "USA300", "MIC": "64 µg/mL"}
{"SMILES": "O=[N+]([O-])c1ccc(-c2nc3cc(Cl)ccc3[nH]2)o1", "test": "broth dilution", "system": "ATCC700699 MRSA", "setting": "drug-resistant strain", "MIC": "2 µg/mL"}
{"SMILES": "c1ccc2c(-c3nc4ccccc4[nH]3)c3ccccc3cc2c1", "test": "broth dilution", "system": "ATCC43300 MRSA", "setting": "drug-resistant strain", "MIC": "64 µg/mL"}
{"SMILES": "COC(=O)c1cc(-c2cccc(NC(=S)Nc3ccc([N+](=O)[O-])cc3)c2)on1", "test": "broth dilution", "system": "ATCC29213", "MIC": "> 64 µg/mL"}
{"SMILES": "O=C(CCCCCCCCCCOc1ccccc1)NP(=O)(O)O", "system": "ATCC33591 MRSA", "setting": "drug-resistant strain", "MIC": "100 µg/mL"}
